Experimental findings from ChEMBL document CHEMBL4613298, “GPBAR1 Activation by C6-Substituted Hyodeoxycholane Analogues Protect against Colitis” (ACS Med Chem Lett, 2020) are described below.

Data set [1] concerns the target T1, G-protein coupled bile acid receptor 1 (Homo sapiens) (UniProt Q8TDU6).
T1 sequence (whole entry): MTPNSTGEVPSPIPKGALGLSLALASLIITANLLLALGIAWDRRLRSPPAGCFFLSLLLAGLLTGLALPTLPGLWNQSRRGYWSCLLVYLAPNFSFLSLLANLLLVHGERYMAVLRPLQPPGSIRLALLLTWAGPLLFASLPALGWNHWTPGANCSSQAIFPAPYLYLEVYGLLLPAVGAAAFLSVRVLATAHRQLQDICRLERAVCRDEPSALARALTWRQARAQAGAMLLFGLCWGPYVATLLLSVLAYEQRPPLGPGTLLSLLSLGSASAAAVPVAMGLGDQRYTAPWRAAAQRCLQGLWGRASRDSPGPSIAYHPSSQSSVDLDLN
Nature of the data set: Agonist activity at GPBAR1 receptor in LPS-stimulated human THP1 cells assessed as increase in IL-10 expression at 10 uM after 18 hrs by RT-PCR analysis. The format is cell-based. To be noted: THP-1. In a few lines:
(§1)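 THP1 monocytic/macrophage cells primed with LPS, then coincubated with or without test agent at 10 μM; expression of cytokine genes (IL-1β, IL-6, TNF-α, IL-10) measured.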

The subject of data set [2] is Mus musculus. Nature of the data set: Effect on TNFalpha mRNA expression in Gpbar1 deficient TNBS-induced C57BL/6NCrl mouse model of colitis harboring […] expression at 30 mg/kg, po by RT-PCR analysis. The format is functional, organism-based. A digest of the protocol:
(§2)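 Gpbar1+/+ and Gpbar1–/– mice given TNBS alone or with test agent at 30 mg/kg; colon samples analysed by RT-PCR for relative mRNA of Il-1β, Il-6, Tnf-α, Il-10 and Gpbar1.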

Data set [3] concerns Mus musculus. Nature of the data set: Antiinflammatory activity in Gpbar1 (+/+) TNBS-induced C57BL/6NCrl mouse model of colitis assessed as reduction in IL-6 mRNA expression at 30 mg/kg, po by RT-PCR analysis. Type of data set: functional, organism-based. A digest of the protocol: as §2
Data set [4] relates to Mus musculus. Nature of the data set: Anti-colitis activity in Gpbar1 (-/-) TNBS-induced C57BL/6NCrl mouse model of colitis assessed as effect on body weight loss at 30 mg/kg, po. The format is functional, organism-based. In a few lines:
(§3)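 Gpbar1+/+ and Gpbar1–/– mice given TNBS alone or with test agent at 30 mg/kg; body weight change and CDAI followed over the colitis course; colon sections H&E stained (10× magnification); n = 5 per group.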

Data set [5] has as its system Mus musculus. Nature of the data set: Anti-colitis activity in Gpbar1 (+/+) TNBS-induced C57BL/6NCrl mouse model of colitis assessed as decrease in Clinical Disease activity index at 30 mg/kg, po. The format is functional, organism-based. A digest of the protocol:
as §3

Data set [6] relates to Mus musculus. The data set is described as follows: Antiinflammatory activity in Gpbar1 (+/+) TNBS-induced C57BL/6NCrl mouse model of colitis assessed as reduction in IL-1beta mRNA expression at 30 mg/kg, po by RT-PCR analysis. The format is functional, organism-based. In a few lines: as §2
Data set [7] concerns Mus musculus. Nature of the data set: Effect on IL-10 mRNA expression in Gpbar1 deficient TNBS-induced C57BL/6NCrl mouse model of colitis harboring […] expression at 30 mg/kg, po by RT-PCR analysis. The format is functional, organism-based. A digest of the protocol:
as §2

The subject of data set [8] is Mus musculus. Nature of the data set: Antiinflammatory activity in Gpbar1 (+/+) TNBS-induced C57BL/6NCrl mouse model of colitis assessed as reduction in TNFalpha mRNA expression at 30 mg/kg, po by RT-PCR analysis. The format is functional, organism-based. A digest of the protocol: as §2
Data set [9] deals with Mus musculus. The data set is described as follows: Anti-colitis activity in Gpbar1 (-/-) TNBS-induced C57BL/6NCrl mouse model of colitis assessed as colon damage at 30 mg/kg, po by H and E staining analysis. Type of data set: functional, organism-based. In a few lines: as §3
The target of data set [10] is T1, G-protein coupled bile acid receptor 1 (Homo sapiens). The data set is described as follows: Agonist activity at GPBAR1 receptor in human THP1 cells assessed as reduction in LPS-induced IL-1beta expression at 10 uM after 18 hrs by RT-PCR analysis. To be noted: THP-1. Type of data set: cell-based. A digest of the protocol: as §1
The target is the same in data set [11]. The data set is described as follows: Transactivation of human GPBAR1 receptor expressed in HEK293T cells assessed as maximum receptor activation at 10 uM after 18 hrs by cAMP response element driven renilla-luciferase dual reporter gene assay relative to TLCA. The format is functional, cell-based. To be noted: HEK-293T. In a few lines: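 HEK-293T cells transfected with GPBAR1 and a CRE-driven luciferase reporter, exposed to compound at 10 μM. Efficacy is maximal CRE transactivation as percent of that caused by TLCA (10 μM). One experiment, triplicate.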
On the technique in general: A reporter such as luciferase makes a cellular process visible.

In data set [12] the test system is Mus musculus. The data set is described as follows: Anti-colitis activity in Gpbar1 (-/-) TNBS-induced C57BL/6NCrl mouse model of colitis assessed as decrease in Clinical Disease activity index at 30 mg/kg, po. The format is functional, organism-based. In a few lines:
as §3

The test system of data set [13] is Mus musculus. Nature of the data set: Antiinflammatory activity in Gpbar1 (+/+) TNBS-induced C57BL/6NCrl mouse model of colitis assessed as increase in IL-10 mRNA expression at 30 mg/kg, po by RT-PCR analysis. Type of data set: functional, organism-based. In a few lines:
as §2

Data set [14] deals with T1, G-protein coupled bile acid receptor 1 (Homo sapiens). The data set is described as follows: Agonist activity at GPBAR1 receptor in human THP1 cells assessed as reduction in LPS-induced TNFalpha expression at 10 uM after 18 hrs by RT-PCR analysis. Type of data set: cell-based. To be noted: THP-1. In a few lines: as §1
In data set [15] the target is T2, Bile acid receptor (Homo sapiens) (UniProt Q96RI1).
T2 sequence (whole entry): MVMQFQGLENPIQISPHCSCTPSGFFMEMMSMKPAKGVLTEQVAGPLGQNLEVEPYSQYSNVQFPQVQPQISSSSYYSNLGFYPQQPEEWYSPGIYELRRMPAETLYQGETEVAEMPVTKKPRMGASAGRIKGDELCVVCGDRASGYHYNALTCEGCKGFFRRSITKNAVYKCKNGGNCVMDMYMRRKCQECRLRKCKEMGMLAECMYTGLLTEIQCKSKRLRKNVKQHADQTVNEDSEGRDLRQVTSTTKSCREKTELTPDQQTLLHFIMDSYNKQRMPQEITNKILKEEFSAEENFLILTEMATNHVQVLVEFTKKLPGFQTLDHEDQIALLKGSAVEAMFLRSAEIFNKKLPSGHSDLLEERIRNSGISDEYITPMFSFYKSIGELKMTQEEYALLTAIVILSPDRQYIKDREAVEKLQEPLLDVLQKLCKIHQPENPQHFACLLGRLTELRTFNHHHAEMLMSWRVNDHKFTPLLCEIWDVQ
The data set is described as follows: Transactivation of FXR (unknown origin) expressed in HepG2 cells co-expressing pSG5RXR/pGL4.70 assessed as maximum receptor activation at 10 uM after 18 hrs by IR1 driven dual renilla-luciferase reporter gene assay relative to relative to CDCA. Type of data set: cell-based. In a few lines:
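FXR reporter assay in HepG2 cells transfected with FXR and an IR1-driven luciferase reporter, compound at 10 μM. Efficacy is maximal IR1 transactivation relative to CDCA (10 μM). One experiment, triplicate.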

The subject of data set [16] is Mus musculus. Nature of the data set: Effect on IL-1beta mRNA expression in Gpbar1 deficient TNBS-induced C57BL/6NCrl mouse model of colitis harboring […] expression at 30 mg/kg, po by RT-PCR analysis. Type of data set: functional, organism-based. In a few lines: as §2
The species named for a further data set is Homo sapiens. The data set is described as follows: Selectivity index, ratio of transactivation of human GPBAR1 receptor expressed in HEK293T cells assessed as maximum receptor activation at 10 uM to transactivation of human FXR (unknown origin) expressed in HepG2 cells co-expressing pSG5RXR/pGL4.70 assessed as maximum receptor activation at 10 uM. The format is cell-based. A digest of the protocol: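 Ratio of percent activity at GPBAR1 (HEK-293T, CRE-luciferase, 10 μM, vs TLCA 10 μM) to percent activity at FXR (HepG2, IR1-luciferase, 10 μM, vs CDCA 10 μM). Both taken from the same triplicate experiment.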

Data set [17] in a line: Aqueous solubility of compound in pH 7.4 PBS/MeOH at 10 mM after 24 hrs by LC-MS analysis. The format is physicochemical. To be noted: buffer, pH 7.4, 24 h, 10000 µM.
Data set [18] concerns Mus musculus. The data set is described as follows: Anti-colitis activity in Gpbar1 (+/+) TNBS-induced C57BL/6NCrl mouse model of colitis assessed as effect on body weight loss at 30 mg/kg, po. Type of data set: functional, organism-based. A digest of the protocol:
as §3

In data set [19] the test system is Mus musculus. Nature of the data set: Anti-colitis activity in Gpbar1 (+/+) TNBS-induced C57BL/6NCrl mouse model of colitis assessed as colon damage at 30 mg/kg, po by H and E staining analysis. Type of data set: functional, organism-based. In a few lines:
as §3

Data set [20] has as its target T1, G-protein coupled bile acid receptor 1 (Homo sapiens). Nature of the data set: Agonist activity at GPBAR1 receptor in human THP1 cells assessed as reduction in LPS-induced IL-6 expression at 10 uM after 18 hrs by RT-PCR analysis. Type of data set: cell-based. To be noted: THP-1. A digest of the protocol:
as §1

Data set [21] deals with Mus musculus. Nature of the data set: Effect on IL-6 mRNA expression in Gpbar1 deficient TNBS-induced C57BL/6NCrl mouse model of colitis harboring assessed as reduction in IL-6 mRNA expression at 30 mg/kg, po by RT-PCR analysis. Type of data set: functional, organism-based. A digest of the protocol:
as §2

The source made the active and inactive calls. The calls are words filed in the database; no cut-off is given here.

As to `CC[C@]1(O)C[C@H]2[C@@H]3CC[C@H]([C@H](C)CC#N)[C@@]3(C)CC[C@@H]2[C@@]2(C)CC[C@@H](O)C[C@@H]12`, the result (in [1]; in the data set on Mus musculus [3]; with Mus musculus [5]; with Mus musculus [6]; with Mus musculus [8]; in [10]) was Active. Besides, the outcome (in the data set with Mus musculus [13]; in [14]; in the data set with Mus musculus [18]; with Mus musculus [19]; in [20]) was Active. Further, the outcome in the data set with Mus musculus [2], with Mus musculus [4], in the data set with Mus musculus [7], in the data set with Mus musculus [9], with Mus musculus [12] and in the data set on Mus musculus [16] was inactive. Moreover, the result with Mus musculus [21] was inactive. Also, the max activation in [11] was 101%; in data set [15], 12.3%. Besides, in the data set listed under Homo sapiens, the Selectivity Index came to 8.2. In data set [17], the solubility result is listed as “Soluble”.
